Laboratory results as given in ChEMBL document CHEMBL2375274, “Exploration of the structure-activity relationship of a novel tetracyclic class of TSPO ligands-potential novel positron emitting tomography imaging agents” (Bioorg Med Chem Lett, 2013).

Assays:
[1] = Metabolic stability in Wistar rat brain assessed as remaining parent compound after 60 mins by HPLC analysis; assay type: ADME, tissue-based; conditions: read-out: Stability
How it was run: (§1)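 ¹⁸F-labelled compounds given to naïve Wistar rats (n = 1). Brain extracts were taken at 10, 30 and 60 min post-injection and analysed by HPLC. The read-out is % parent.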

[2] = Metabolic stability in Wistar rat brain assessed as remaining parent compound after 30 mins by HPLC analysis; assay type: ADME, tissue-based; conditions: read-out: Stability; how it was run: as §1
[3] = Metabolic stability in Wistar rat brain assessed as remaining parent compound after 10 mins by HPLC analysis; assay type: ADME, tissue-based; conditions: read-out: Stability; how it was run: as §1
Translocator protein = Translocator protein (Rattus norvegicus, UniProt P16257); assay: Displacement of [3H]PK11195 from PBR receptor in Wistar rat heart homogenates; assay type: tissue-based
How it was run: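 Competition binding against [³H]PK11195 in homogenised rat heart tissue.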

[4] = Octanol-water partition coefficient, log P of the compound by reversed phase liquid chromatography; assay type: physicochemical
Striatum = assay: Ratio of drug uptake in Wistar rat striatum after 2 mins to Wistar rat striatum after 30 mins; assay type: ADME, tissue-based; conditions: in vivo
How it was run: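 Biodistribution of ¹⁸F-compounds in naïve Wistar rats (n = 3). Regional brain uptake was measured as % id/g at 2 and 30 min post-injection. Ratios were taken between regions, olfactory bulb:striatum at 30 min, and between times, 2:30 min.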

[5] = Ratio of drug uptake in Wistar rat brain to Wistar rat striatum after 30 mins; conditions: in vivo, 0.5 h
[6] = Metabolic stability in Wistar rat plasma after 15 mins by HPLC analysis; assay type: ADME, cell-free; conditions: read-out: Stability
How it was run: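 Radiolabelled compound was incubated in plasma at 37 °C for 15 min. Chiral HPLC analysis then gave the percentage of the active enantiomer that remained.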

Translocator protein, sequence (P16257 whole entry, looked up): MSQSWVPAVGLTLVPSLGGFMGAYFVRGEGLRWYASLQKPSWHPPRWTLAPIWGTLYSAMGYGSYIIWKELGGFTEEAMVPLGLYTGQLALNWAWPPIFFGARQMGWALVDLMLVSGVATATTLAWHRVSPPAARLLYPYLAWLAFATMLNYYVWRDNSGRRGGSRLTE

Row | Compound | Ki (Translocator protein) | logP [4] | Ratio (Striatum) | Ratio [5] | other results
1 | [3H]C([3H])([3H])N(C(=O)c1cc2ccccc2c(-c2ccccc2Cl)n1)C(C)CC (stereo not drawn) | – | – | – | – | remaining at 1 h [1]: 100%; remaining at 0.5 h [2]: 100%; remaining at 10 min [3]: 100%
2 | CCN(CCF)C(=O)c1sc2ccccc2c2nc3ccccc3c1-2 | 297 nM | – | – | – | –
3 | CCN(CC)C(=O)C1Sc2ccccc2-c2c1c1ccccc1n2CCF (racemic) | – | 3.76 | 2.16 | 1.42 | remaining at 0.5 h [2]: 95%; remaining at 10 min [3]: 99%
4 | CCN(CC)C(=O)C1Sc2ccccc2-c2c1c1ccc(OC)cc1n2CCF (racemic) | 0.4 nM | 3.82 | 4.75 | 3.5 | remaining at 1 h [1]: 98%; remaining at 0.5 h [2]: 98%; remaining at 10 min [3]: 99%
5 | CCN(CC)C(=O)C1Sc2ccccc2-c2c1c1cc(OC)ccc1n2CCF (racemic) | – | 3.77 | 1.73 | – | remaining at 1 h [1]: 96%; remaining at 0.5 h [2]: 97%; remaining at 10 min [3]: 98%
6 | CCN(CC)C(=O)CC1c2cc(OC)ccc2-c2c1c1ccccc1n2CCF (racemic) | 154 nM | – | – | – | –
7 | CCN(CC)C(=O)C1c2ccccc2-c2[nH]c3ccccc3c21 (racemic) | 0.8 nM | – | 5.8 | 1 | –
8 | CCN(CC)C(=O)C1Sc2cc(N(CCF)C(C)=O)ccc2-c2c1c1ccccc1n2CCF (racemic) | 1.35 nM | 3.13 | – | – | –
9 | CCN(CC)C(=O)C1Sc2cc(NC(C)=O)ccc2-c2c1c1ccccc1n2CCF (racemic) | 0.39 nM | 3.15 | – | – | –
10 | CCN(CC)C(=O)C1Sc2ccc(O)cc2-c2c1c1ccccc1n2CCF (racemic) | 0.55 nM | – | 0.75 | 1.25 | –
11 | CCN(CC)C(=O)C1Sc2cc(O)ccc2-c2c1c1ccccc1n2CCF (racemic) | 0.33 nM | 2.7 | 1.11 | 1.44 | –
12 | CCN(CC)C(=O)C1Sc2cc(F)ccc2-c2c1c1ccccc1n2CCF (racemic) | – | 3.87 | – | – | –
13 | CCN(CC)C(=O)C1Sc2ccc(F)cc2-c2c1c1ccccc1n2CCF (racemic) | 0.39 nM | 3.84 | 2.11 | 1.37 | –
14 | CCN(CC)C(=O)C1Sc2cc(OC)ccc2-c2c1c1ccccc1n2CCF (racemic) | 0.3 nM | 3.91 | 1.17 | 1.4 | –
15 | CCN(CC)C(=O)C1Sc2ccc(OC)cc2-c2c1c1ccccc1n2CCF (racemic) | 0.3 nM | 3.65 | 1.42 | 1.37 | –
16 | CCOc1ccc2c(c1)c1c(n2CCF)-c2ccccc2SC1C(=O)N(CC)CC (racemic) | 0.52 nM | 3.88 | 2.89 | 2.67 | –

Row | Compound | Ki (Translocator protein) | logP [4] | Ratio (Striatum) | Ratio [5] | other results
17 | CCN(CC)C(=O)C1Sc2ccccc2-c2c1c1cc(C#N)ccc1n2CCF (racemic) | 0.19 nM | 3.6 | 2.23 | 1.93 | –
18 | CCN(CC)C(=O)C1Sc2ccccc2-c2c1c1cc(OC(F)(F)F)ccc1n2CCF (racemic) | 0.26 nM | 4.03 | 1.29 | 1.46 | –
19 | CCN(CC)C(=O)C1Sc2ccccc2-c2c1c1cc(Br)ccc1n2CCF (racemic) | 0.47 nM | 4.23 | 1.53 | 1.35 | –
20 | CCN(CC)C(=O)C1Sc2ccccc2-c2c1c1cc(F)ccc1n2CCF (racemic) | 0.49 nM | 3.85 | 1.6 | 1.16 | –
21 | CCN(CC)C(=O)C1Sc2ccccc2-c2[nH]c3ccc(NC(C)=O)cc3c21 (racemic) | 59.2 nM | – | – | – | –
22 | CCN(CC)C(=O)C1Sc2ccccc2-c2c1c1ccc(OC)nc1n2CCF (racemic) | 8.44 nM | 3.87 | 4.67 | 2.11 | –
23 | CCN(CC)C(=O)C1Sc2ccccc2-c2c1c1cccnc1n2CCF (racemic) | 3.92 nM | 3.12 | – | – | –
24 | CCN(CC)C(=O)C1Sc2ccccc2-c2c1c1cccc(OC)c1n2CCF (racemic) | 0.93 nM | 3.85 | 5 | 2 | –
25 | CCN(CC)C(=O)C1Sc2ccccc2-c2[nH]c3ccccc3c21 (racemic) | 0.76 nM | – | – | – | –
26 | CCN(CC)C(=O)C1Sc2ccccc2-c2c1c1ccccc1n2Cc1cn(CCF)nn1 (racemic) | 63.6 nM | – | – | – | –
27 | CCN(CC)C(=O)C1Sc2cc(OCCF)ccc2-c2c1c1ccccc1n2C (racemic) | 0.35 nM | – | – | – | –
28 | CCN(CC)C(=O)C1Sc2ccccc2-c2c1c1ccccc1n2CCF (single isomer, unassigned; form 1) | 5.24 nM | – | – | – | –
29 | CCN(CC)C(=O)C1Sc2ccccc2-c2c1c1cc(OC)ccc1n2CCF (single isomer, unassigned; form 1) | 1.17 nM | – | – | – | –
30 | CCN(CC)C(=O)C1Sc2ccccc2-c2c1c1ccccc1n2CCF (single isomer, unassigned; form 2) | 0.22 nM | – | – | – | remaining at 0.25 h [6]: 83%
31 | CCN(CC)C(=O)C1Sc2ccccc2-c2c1c1cc(OC)ccc1n2CCF (single isomer, unassigned; form 2) | 0.29 nM | – | – | – | –

Further lines, with some results ahead:

Row | Ki (Translocator protein) | logP [4] | Ratio (Striatum) | Ratio [5] | Compound | other results
32 | 13.1 nM | 4 | 2.75 | 0.88 | CCN(CC)C(=O)C1(C)Sc2ccccc2-c2c1c1ccccc1n2CCF (racemic) | –
33 | 1.13 nM | 3.69 | – | – | CCN(CC)C(=O)C1Cc2ccccc2-c2c1c1ccccc1n2CCF (racemic) | –
34 | 410 nM | 3.1 | – | – | CCN(CC)C(=O)C1(C)c2c(n(CCF)c3ccccc23)-c2ccccc2S1(=O)=O (racemic) | –
35 | 8.79 nM | 3 | 1.75 | 2.13 | CCN(CC)C(=O)C1c2c(n(CCF)c3ccccc23)-c2ccccc2S1(=O)=O (racemic) | –
36 | – | 3.79 | – | – | CCN(CC)C(=O)C1Sc2c(F)cccc2-c2c1c1ccccc1n2CCF (racemic) | –
37 | 0.33 nM | 3.67 | 1.07 | 1.53 | CCN(CC)C(=O)C1Sc2c(OC)cccc2-c2c1c1ccccc1n2CCF (racemic) | –
38 | 1.07 nM | 3.67 | 3 | 1.78 | CCN(CC)C(=O)C1Sc2cccc(OC)c2-c2c1c1ccccc1n2CCF (racemic) | –
39 | 0.34 nM | 3.96 | 2 | 1.73 | CCN(CC)C(=O)C1Sc2ccccc2-c2c1c1cc(C)ccc1n2CCF (racemic) | –
40 | 19 nM | 3.19 | 1.33 | 1 | CCN(CC)C(=O)C1Sc2ccccc2-c2c1c1cc(O)ccc1n2CCF (racemic) | –
41 | 0.23 nM | 4.17 | 1.29 | 1.57 | CCN(CC)C(=O)C1Sc2ccccc2-c2c1c1cc(Cl)ccc1n2CCF (racemic) | –
42 | 1.09 nM | – | 2 | 2.42 | CCN(CC)C(=O)C1Sc2ccccc2-c2c1c1c(OC)cccc1n2CCF (racemic) | –
43 | 0.52 nM | – | – | – | CCN(CC)C(=O)C1Sc2ccccc2-c2c1c1ccccc1n2CCCCF (racemic) | –
44 | 0.36 nM | – | – | – | CCN(CC)C(=O)C1Sc2ccccc2-c2c1c1ccccc1n2CCCF (racemic) | –
45 | 30.2 nM | – | – | – | CCN(CC)C(=O)C1(C)Sc2ccccc2-c2c1c1ccccc1n2CCF (single isomer, unassigned; form 1) | –
46 | 16.8 nM | – | – | – | CCN(CC)C(=O)C1(C)Sc2ccccc2-c2c1c1ccccc1n2CCF (single isomer, unassigned; form 2) | –
